Published values pooled from the literature.
Cell line: HT-29
Effect on: cell growth or viability

COc1cc2c(O[C@@H]3O[C@H](CO)[C@@H](O)[C@H](O)[C@H]3O)c3c(c(-c4ccc5c(c4)OCO5)c2cc1OC)C(=O)OC3
IC50: 12 µM

O=C(N/N=C1\C(=O)N(Cc2ccccc2)c2ccc(F)cc21)c1cc2ccccc2[nH]1
inhibition (30 µM): 94.3%

COc1ccc2[nH]cc(CCNc3nccc(Nc4cccc5c4ccn5C)n3)c2c1
IC50 (fluorescence; 72 h): 0.0039 µM

COc1c2c(cc3c1OCO3)[C@]13C=C[C@H](OC)C[C@@H]1[N@](C2)C[C@H]3OC(=O)c1ccc2ccccc2c1
IC50 (WST-1): > 10 µM

CCCCCCCC(=O)SCC/C=C/[C@@H]1CC(=O)NCc2nc(cs2)C2=N[C@@](C)(CS2)C(=O)N[C@@H](C(C)C)C(=O)O1
IC50 (resazurin; 48 h): 0.0162 µM

COc1ccc2c(c1)/C(=N/NC(=O)c1cc3ccccc3[nH]1)C(=O)N2Cc1ccccc1
IC50: 2.28 µM

COc1cc2c(c3c1C(=O)C[C@@H](c1ccccc1)O3)[C@H]1[C@@H](O2)OC(C)(C)[C@@H]1OC(C)=O
IC50 (SRB; 72 h): > 10 µM

O=C(N/N=C1\C(=O)N(Cc2ccccc2)c2ccc(Br)cc21)c1cc2ccccc2[nH]1
IC50: 2.26 µM

c1ccc2c(c1)[I+]c1ccccc1-2
IC50 (trypan blue; 48 h): ~0.1 µM

COc1c2c(cc3c1OCO3)[C@]13C=C[C@H](OC)C[C@@H]1[N@](C2)C[C@H]3OC(=O)c1ccoc1
IC50 (WST-1): > 10 µM

N.N.[Cl][Pt][Cl]
IC50 (SRB; 48 h): 20 µM
